How the values were obtained:
UO-31 = assay: The IC50 value was measured on UO-31 cell line in renal tumor type.; assay type: functional, cell-based; conditions: Homo sapiens
Outline: (§1)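 Standard NCI cell-line panel protocol. Cells plated in 96-well format and treated continuously with drug for 48 h. Total protein stained with Sulforhodamine B and IC50 derived.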

MCF7 = assay: The IC50 value was measured on MCF-7 cell line in breast tumor type; assay type: functional, cell-based; conditions: Homo sapiens; outline: as §1
HT-29 = assay: The IC50 value was measured on HT-29 cell line in colon tumor type.; assay type: functional, cell-based; conditions: Homo sapiens; outline: as §1
NCI-H460 = assay: The IC50 value was measured on NCl-H460 cell line in NSCL tumor type; assay type: functional, cell-based; conditions: Homo sapiens; outline: as §1
HCT-15 = assay: The IC50 value was measured on HCT-15 cell line in colon tumor type.; assay type: functional, cell-based; conditions: Homo sapiens; outline: as §1
KM12 = assay: The IC50 value was measured on KM-12 cell line in colon tumor type.; assay type: functional, cell-based; conditions: Homo sapiens; outline: as §1
NCI-H522 = assay: The IC50 value was measured on NCl-H522 cell line in NSCL tumor type.; assay type: functional, cell-based; conditions: Homo sapiens; outline: as §1
OVCAR-3 = assay: The IC50 value was measured on OVCAR-3 cell line in ovarian tumor t; assay type: functional, cell-based; conditions: Homo sapiens; outline: as §1
UACC-62 = assay: The IC50 value was measured on UACC-62 cell line in melanoma tumor type.; assay type: functional, cell-based; conditions: Homo sapiens; outline: as §1
SK-MEL-28 = assay: The IC50 value was measured on SKMEL-28 cell line in melanoma tumor type.; assay type: functional, cell-based; conditions: Homo sapiens; outline: as §1
A549 = assay: In vitro antitumor activity against A549 human non-small lung carcinoma cells containing 10% fetal bovine serum; assay type: functional, cell-based
Outline: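 Cells plated at 2000-3000/well in RPMI with 10% fetal bovine serum and left to adhere for 24 h at 37 °C in humidified 5% CO2. Drug (0.1-1000 nM) then added for a further 72 h of continuous exposure. Sulforhodamine B staining read-out. Growth taken as % of untreated controls and plotted against log drug concentration to give IC50.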

HCT-116 = assay: The IC50 value was measured on HCT116 cell line in colon tumor type.; assay type: functional, cell-based; conditions: Homo sapiens; outline: as §1
DU-145 = assay: The IC50 value was measured on DU-145 cell line in prostate tumor type.; assay type: functional, cell-based; conditions: Homo sapiens; outline: as §1
OVCAR-5 = assay: The IC50 value was measured on OVCAR-5 cell line in ovarian tumor type.; assay type: functional, cell-based; conditions: Homo sapiens; outline: as §1
PC-3 = assay: The IC50 value was measured on PC-3 cell line in prostate tumor type.; assay type: functional, cell-based; conditions: Homo sapiens; outline: as §1
NCI-H23 = assay: The IC50 value was measured on NCl-H23 cell line in NSCL tumor type.; assay type: functional, cell-based; conditions: Homo sapiens; outline: as §1
ACHN = assay: The IC50 value was measured on ACHN cell line in renal tumor type.; assay type: functional, cell-based; conditions: Homo sapiens; outline: as §1
SW-620 = assay: The IC50 value was measured on SW-620 cell line in colon tumor type.; assay type: functional, cell-based; conditions: Homo sapiens; outline: as §1
SF-539 = assay: The IC50 value was measured on SF-539 cell line in CNS tumor type.; assay type: functional, cell-based; conditions: Homo sapiens; outline: as §1
SK-MEL-5 = assay: The IC50 value was measured on SK-MEL-5 cell line in melanoma tumor type.; assay type: functional, cell-based; conditions: Homo sapiens; outline: as §1
OVCAR-8 = assay: The IC50 value was measured on OVCAR-8 cell line in ovarian tumor type.; assay type: functional, cell-based; conditions: Homo sapiens; outline: as §1
LOX IMVI [1] = assay: The IC50 value was measured on LOX […] cell line in melanoma tumor ty; assay type: functional, cell-based; conditions: Homo sapiens; outline: as §1
SF-268 = assay: The IC50 value was measured on SF-268 cell line in CNS tumor type.; assay type: functional, cell-based; conditions: Homo sapiens; outline: as §1
EKVX = assay: The IC50 value was measured on EKVX cell line in NSCL tumor type.; assay type: functional, cell-based; conditions: Homo sapiens; outline: as §1
NCI/ADR-RES = assay: The IC50 value was measured on MCF7-ADR cell line in breast tumor type.; assay type: functional, cell-based; conditions: Homo sapiens; outline: as §1
Malme-3M = assay: The IC50 value was measured on MALME-3M cell line in melanoma tumor type; assay type: functional, cell-based; conditions: Homo sapiens; outline: as §1
[2] = biological target: T1, Dihydrofolate reductase (Homo sapiens) (UniProt P00374)
T1 sequence (whole entry): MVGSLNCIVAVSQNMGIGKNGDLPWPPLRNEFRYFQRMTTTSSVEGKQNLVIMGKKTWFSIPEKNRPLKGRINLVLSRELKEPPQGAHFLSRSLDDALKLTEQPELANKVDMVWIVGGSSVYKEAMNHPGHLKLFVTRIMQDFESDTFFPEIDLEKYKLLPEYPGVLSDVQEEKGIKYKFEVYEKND

SCC-25 = assay: In vitro antitumor activity against SCC25 human head and neck squamous carcinoma cells containing 10% fetal bovine serum; assay type: functional, cell-based
Outline: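 Clonogenic assay. Cells kept in Dulbecco's MEM with 10% FBS and hydrocortisone (400 µg/L). Exponential-phase cells preincubated without drug for 48 h, exposed to 0.01-5000 nM for 72 h, then replated in fresh medium. After 14 days, colonies of ≥5 cells stained with crystal violet and counted. Survival taken as % of untreated controls and IC50 estimated from a log-log plot. Replicate plates, at least three separate days.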

786-0 = assay: cells; conditions: Homo sapiens
Mus musculus [3] = assay: Time to reach 10 mm Tumor size of subcutaneously implanted SCC-VII squamous cell carcinoma in mice; conditions: route subcutaneous
LOX IMVI [4] = assay: The IC50 value was measured on LOX IMVI cell line in melanoma tumor ty; assay type: functional, cell-based; conditions: Homo sapiens; outline: as §1
Mus musculus [5] = assay: Tumor size of subcutaneously implanted SCC-VII squamous cell carcinoma in mice on day 7; conditions: route subcutaneous
SNB-75 = assay: The IC50 value was measured on SNB-75 cell line in CNS tumor type.; assay type: functional, cell-based; conditions: Homo sapiens; outline: as §1
Mus musculus [6] = assay: Tumor size of subcutaneously implanted SCC-VII squamous cell carcinoma in mice on day 0; conditions: route subcutaneous
Mus musculus [7] = assay: Tumor growth delay of subcutaneously implanted SCC-VII squamous cell carcinoma in mice; conditions: route subcutaneous

| IC50 (A549) [nM] | Compound | IC50 (UO-31) [nM] | IC50 (MCF7) [nM] | IC50 (HT-29) [nM] | IC50 (NCI-H460) [nM] | IC50 (HCT-15) [nM] | IC50 (KM12) [nM] | IC50 (NCI-H522) [nM] | IC50 (OVCAR-3) [nM] | IC50 (UACC-62) [nM] | IC50 (SK-MEL-28) [nM] | IC50 (HCT-116) [nM] | IC50 (DU-145) [nM] | IC50 (OVCAR-5) [nM] | IC50 (PC-3) [nM] | IC50 (NCI-H23) [nM] | IC50 (ACHN) [nM] | IC50 (SW-620) [nM] | IC50 (SF-539) [nM] | IC50 (SK-MEL-5) [nM] | also measured |
| --- | --- | --- | --- | --- | --- | --- | --- | --- | --- | --- | --- | --- | --- | --- | --- | --- | --- | --- | --- | --- | --- |
| 5.2 | Nc1nc(N)c2nc(CNc3ccc(C(=O)NC(CCCCNC(=O)c4ccccc4C(=O)O)C(=O)O)cc3)cnc2n1 (stereo not drawn) | 7.8 | 5 | 5.7 | 4.2 | 5.2 | 4.9 | > 1000 | > 1000 | > 1000 | > 1000 | 0.6 | 9.1 | > 1000 | 5 | 9.2 | 5.2 | 3.4 | 26 | 91 | IC50 (OVCAR-8): 5.9 nM; IC50 (LOX IMVI [1]): 0.9 nM; IC50 (SF-268): 8.4 nM; IC50 (EKVX): 36 nM; IC50 (NCI/ADR-RES): 9.1 nM; IC50 (Malme-3M): > 1000 nM |
|  | Nc1nc(N)c2nc(CNc3ccc(C(=O)NC(CCCNC(=O)c4cc(Cl)c(Cl)cc4C(=O)O)C(=O)O)cc3)cnc2n1 (stereo not drawn) |  |  |  |  |  |  |  |  |  |  |  |  |  |  |  |  |  |  |  | IC50/[E] (nM milliunit-1) [2]: 2.4; IC50 (SCC-25): 18 nM |
| 23 | Nc1nc(N)c2nc(CNc3ccc(C(=O)NC(CNC(=O)c4ccccc4C(=O)O)C(=O)O)cc3)cnc2n1 (stereo not drawn) |  |  |  |  |  |  |  |  |  |  |  |  |  |  |  |  |  |  |  | IC50/[E] (nM milliunit-1) [2]: 3.5 |

| Compound | IC50 (A549) [nM] | IC50 (UO-31) [nM] | IC50 (MCF7) [nM] | IC50 (HT-29) [nM] | IC50 (NCI-H460) [nM] | IC50 (HCT-15) [nM] | IC50 (KM12) [nM] | IC50 (NCI-H522) [nM] | IC50 (OVCAR-3) [nM] | IC50 (UACC-62) [nM] | IC50 (SK-MEL-28) [nM] | IC50 (HCT-116) [nM] | IC50 (DU-145) [nM] | IC50 (OVCAR-5) [nM] | IC50 (PC-3) [nM] | IC50 (NCI-H23) [nM] | IC50 (ACHN) [nM] | IC50 (SW-620) [nM] | IC50 (SF-539) [nM] | IC50 (SK-MEL-5) [nM] | also measured |
| --- | --- | --- | --- | --- | --- | --- | --- | --- | --- | --- | --- | --- | --- | --- | --- | --- | --- | --- | --- | --- | --- |
| CN(Cc1cnc2nc(N)nc(N)c2n1)c1ccc(C(=O)N[C@@H](CCC(=O)O)C(=O)O)cc1 [METHOTREXATE] | 23 | 191 | 36 | 32 | 28 | 30 | 42 | 229 | 398 | 28 | > 1000 | 30 | 23 | > 1000 | 2 | 43 | 40 | 33 | 35 | 87 | IC50 (786-0): 33 nM; Time (Mus musculus [3]): 12 days; IC50 (LOX IMVI [4]): 26 nM; Tumor size (Mus musculus [5]): 7.3 mm; IC50 (SNB-75): > 10 µM; Tumor size (Mus musculus [6]): 1.6 mm; IC50 (OVCAR-8): 31 nM; IC50 (SF-268): 52 nM; IC50 (EKVX): > 1000 nM; IC50 (NCI/ADR-RES): 78 nM; IC50 (SCC-25): 27 nM; TGD (Mus musculus [7]): 5 days; IC50 (Malme-3M): > 1000 nM |
